Values belong to the compound of their own block, whether it stands above or below them.
How the values were obtained:
[1] = Clearance in monkey hepatocytes assessed per million cells; format: ADME, cell-based, Macaca mulatta, Hepatocyte; settings: rhesus monkey, read-out: CLH
[2] = Clearance in dog hepatocytes assessed per million cells; format: ADME, cell-based, Canis lupus familiaris, Hepatocyte; settings: read-out: CLH
[3] = Ratio of drug level in brain to plasma of rat after 6 hrs; format: ADME; settings: read-out: BPR
Outline: (§1)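 Animals were sacrificed at 6 h for ex vivo measurement of plasma concentration (nM) and brain level (ng/g), from which the brain to plasma ratio was derived.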

[4] = Clearance in human hepatocytes assessed per million cells; format: ADME, cell-based, Hepatocyte; settings: read-out: CLH
[5] = Clearance in rat hepatocytes assessed per million cells; format: ADME, cell-based, Hepatocyte; settings: read-out: CLH
[6] = AUC (0 to 6 hrs) in monkey at 3 mg/kg, po; format: ADME, organism-based, Macaca mulatta; design: time < 6 hr, dose 3 mg/kg, route oral; settings: rhesus monkey, plasma
[7] = Half life in monkey at 3 mg/kg, po; format: ADME, organism-based, Macaca mulatta; design: dose 3 mg/kg, route oral; settings: rhesus monkey, in vivo
[8] = AUC (0 to 6 hrs) in rat at 10 mg/kg, po; format: ADME, organism-based; design: time < 6 hr, dose 10 mg/kg, route oral; settings: plasma
[9] = Drug uptake in rat brain after 6 hrs; format: ADME, tissue-based; settings: read-out: Drug uptake; outline: as §1
[10] = Plasma concentration in rat after 6 hrs; format: ADME; outline: as §1

Compound: COc1cc(C)c2nc3[nH]nc(C)c3c(C(=O)c3ccncc3)c2c1
hepatocyte CLint [1]: 66 µL/min/1e6 cells

Compound: COc1cc(C)c2nc3[nH]nc(C)c3c(C(O)c3ncco3)c2c1 (racemic)
hepatocyte CLint [1]: 63 µL/min/1e6 cells

Compound: Cc1ncc(C(O)c2c3cc(Cl)cc(C)c3nc3[nH]nc(C)c23)cn1 (racemic)
hepatocyte CLint [2]: 7 µL/min/1e6 cells
Kp at 6 h [3]: < 0.18
hepatocyte CLint [4]: 2 µL/min/1e6 cells
hepatocyte CLint [5]: 11 µL/min/1e6 cells
hepatocyte CLint [1]: 8 µL/min/1e6 cells
AUC(0-t) at 6 h [6]: 11.5 µM·h
half-life [7]: 7.1 h
AUC(0-t) at 6 h [8]: 4.29 µM·h
concentration at 6 h [9]: < 14 ng/g
concentration at 6 h [10]: 220 nM

Compound: COc1cc(C)c2nc3[nH]nc(C)c3c(C(O)c3cccnc3)c2c1 (racemic)
hepatocyte CLint [1]: 67 µL/min/1e6 cells

Compound: COc1cc(C)c2nc3[nH]nc(C)c3c(C(C)(O)c3ccncc3)c2c1 (racemic)
hepatocyte CLint [1]: 66 µL/min/1e6 cells

Compound: COc1cc(C)c2nc3[nH]nc(C)c3c(C(O)c3ccncc3)c2c1 (single isomer, unassigned; (+))
hepatocyte CLint [1]: 66 µL/min/1e6 cells

Compound: COc1ccc(C(O)c2c3cc(OC)cc(C)c3nc3[nH]nc(C)c23)cc1 (racemic)
hepatocyte CLint [1]: 60 µL/min/1e6 cells

Results, then the compound that gave them:

hepatocyte CLint [1]: 64 µL/min/1e6 cells
Compound: COc1cc(C)c2nc3[nH]nc(C)c3c(C(C#N)c3ccccc3)c2c1 (racemic)

hepatocyte CLint [1]: 63 µL/min/1e6 cells
Compound: COc1cc(C)c2nc3[nH]nc(C)c3c(C(O)c3ccc(F)cc3)c2c1 (racemic)

hepatocyte CLint [1]: 22 µL/min/1e6 cells
Compound: COc1cc(C)c2nc3[nH]nc(C)c3c(C(O)c3cncn3C)c2c1 (racemic)

hepatocyte CLint [1]: 25 µL/min/1e6 cells
Compound: Cc1cc(Cl)cc2c(C(O)c3ccncc3)c3c(C)n[nH]c3nc12 (racemic)

hepatocyte CLint [1]: 62 µL/min/1e6 cells
Compound: COc1cc(C)c2nc3[nH]nc(C)c3c(C(F)c3ccncc3)c2c1 (single isomer, unassigned; (-))

hepatocyte CLint [1]: 37 µL/min/1e6 cells
Compound: Cc1cc(Cl)cc2c(C(O)c3ccnc(F)c3)c3c(C)n[nH]c3nc12 (racemic)

Kp at 6 h [3]: 1.5
hepatocyte CLint [4]: 5 µL/min/1e6 cells
hepatocyte CLint [5]: 26 µL/min/1e6 cells
hepatocyte CLint [1]: 46 µL/min/1e6 cells
AUC(0-t) at 6 h [8]: 11 µM·h
concentration at 6 h [9]: 115 ng/g
concentration at 6 h [10]: 810 nM
Compound: Cc1cc(Cl)cc2c(C(O)c3cccnc3)c3c(C)n[nH]c3nc12 (racemic)

hepatocyte CLint [4]: 8 µL/min/1e6 cells
hepatocyte CLint [5]: < 1 µL/min/1e6 cells
AUC(0-t) at 6 h [8]: 3.76 µM·h
Compound: COc1cc(C)c2nc3[nH]nc(C)c3c(CN3CCCOCC3)c2c1

hepatocyte CLint [1]: 66 µL/min/1e6 cells
Compound: COc1cc(C)c2nc3[nH]nc(C)c3c(C(O)c3ccnc(F)c3)c2c1 (racemic)

— ChEMBL document CHEMBL1949546, “Pyrazoloquinolines as PDE10A inhibitors: discovery of a tool compound” (Bioorg Med Chem Lett, 2012)
